ChEMBL document CHEMBL1149415, “Discovery and structure-activity relationship of antagonists of B-cell lymphoma 2 family proteins with chemopotentiation activity in vitro and in vivo” (J Med Chem, 2006)
Calls of active or inactive are those of the source. The rule behind the calls is not given here.

Key:
Bcl-2-like protein 1 [1] = target: T1, Bcl-2-like protein 1 (Homo sapiens, UniProt Q07817); test: Binding affinity to Bcl-XL by fluorescence polarization assay
Target sequence in this assay (Q07817 whole entry): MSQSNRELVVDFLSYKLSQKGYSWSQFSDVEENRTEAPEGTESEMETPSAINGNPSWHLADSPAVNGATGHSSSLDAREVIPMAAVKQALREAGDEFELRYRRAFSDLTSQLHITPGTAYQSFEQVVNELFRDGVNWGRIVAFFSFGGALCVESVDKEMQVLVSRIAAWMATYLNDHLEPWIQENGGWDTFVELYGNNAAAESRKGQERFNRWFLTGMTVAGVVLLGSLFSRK

Bcl-2-like protein 1 [2] = target: T1, Bcl-2-like protein 1; test: Binding affinity to Bcl-XL in 1% human serum by fluorescence polarization assay
Target sequence in this assay (Q07817 whole entry): as above

[3] = target: Apoptosis regulator Bcl-2 (Homo sapiens, UniProt P10415); test: Binding affinity to Bcl2 by fluorescence polarization assay
Sequence of Apoptosis regulator Bcl-2 (P10415 whole entry): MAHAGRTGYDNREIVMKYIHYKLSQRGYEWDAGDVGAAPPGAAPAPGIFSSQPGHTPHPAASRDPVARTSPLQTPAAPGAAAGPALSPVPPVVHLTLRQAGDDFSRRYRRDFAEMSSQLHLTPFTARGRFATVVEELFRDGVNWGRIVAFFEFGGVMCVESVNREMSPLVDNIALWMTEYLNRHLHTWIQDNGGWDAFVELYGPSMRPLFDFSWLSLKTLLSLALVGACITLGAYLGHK

Bcl-2-like protein 1 [4] = target: T1, Bcl-2-like protein 1; test: Binding affinity to Bcl-XL in 10% human serum by fluorescence polarization assay
Method in brief: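 Competitive fluorescence polarization: serial compound dilutions compete with 30 nM f-Bad peptide (FITC-labelled) for 60 nM Bcl-XL. Human serum at 10% added to the assay buffer. Duplicate values per determination; Ki calculated.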
Target sequence in this assay (Q07817 whole entry): as the sequence (Q07817 whole entry) above

Bcl-2-like protein 1 [5] = target: T1, Bcl-2-like protein 1; test: Activity towards mouse FL5.12 cell line transfected with Bcl-XL in presence of 3% fetal bovine serum; assay type: functional
Method in brief: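 Bcl-XL-transfected murine FL5.12 (IL-3 dependent) grown in RPMI with 10% FBS and WEHI-3B conditioned medium as the IL-3 source. Switched to IL-3-depleted, FBS-free medium for 2 days. Then placed in gelatin assay medium (3.4 mg/mL bovine gelatin) or 3% FBS assay medium. Serial compound dilutions added for 24 h. Viability read by MTS or CellTiter-Glo; duplicate values per determination; EC50.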
Target sequence in this assay (Q07817 whole entry): as above

A549 [6] = test: Antiproliferative activity against human A549 lung carcinoma cell xenograft tumor model in scid mice in presence of paclitaxel at MTD; assay type: functional
Method in brief: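 A549 cells (5 × 10⁶ in 50% Matrigel) inoculated subcutaneously into flank; groups of equal tumor size (N = 10) assigned at ~250 mm³ (day 15). Dosing ip: agent 75 mg/kg/day days 16-36 in 5% Tween 80/20% PEG/75% 0.1 M NaPO₄ pH ~4.0; paclitaxel 30 mg/kg/day days 16, 20, 24. Calipers twice weekly, V = L × W²; %ILS as median time to 1 cm³.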

A549 [7] = test: Effect of viability of human A549 lung carcinoma cells at 20uM after 48h by MTS assay in presence of paclitaxel; assay type: functional, cell-based
Method in brief: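 A549 seeded in DMEM with 5% FBS the day before. Pretreated 48 h with paclitaxel serial 3-fold dilutions from 20 nM, then coincubated 48 h with paclitaxel plus compound in DMEM with 0.34% gelatin (serum-free). Viability by MTS, normalized to untreated cells.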

[8] = target: Induced myeloid leukemia cell differentiation protein Mcl-1 (Homo sapiens, UniProt Q07820); test: Binding affinity to Mcl1
Sequence of Induced myeloid leukemia cell differentiation protein Mcl-1 (Q07820 whole entry, the tested form may be a part): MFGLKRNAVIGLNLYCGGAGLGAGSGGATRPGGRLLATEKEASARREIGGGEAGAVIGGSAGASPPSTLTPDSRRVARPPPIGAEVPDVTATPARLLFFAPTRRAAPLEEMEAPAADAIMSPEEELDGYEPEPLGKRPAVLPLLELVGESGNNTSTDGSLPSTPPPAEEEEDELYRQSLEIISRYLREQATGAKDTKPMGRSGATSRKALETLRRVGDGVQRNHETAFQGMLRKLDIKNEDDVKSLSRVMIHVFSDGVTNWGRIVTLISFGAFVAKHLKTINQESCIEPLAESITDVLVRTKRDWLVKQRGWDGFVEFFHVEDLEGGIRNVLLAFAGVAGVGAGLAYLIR

Albumin = Albumin (Homo sapiens, UniProt P02768); test: Binding affinity for human serum albumin domain III
Sequence of Albumin (P02768 whole entry, the tested form may be a part): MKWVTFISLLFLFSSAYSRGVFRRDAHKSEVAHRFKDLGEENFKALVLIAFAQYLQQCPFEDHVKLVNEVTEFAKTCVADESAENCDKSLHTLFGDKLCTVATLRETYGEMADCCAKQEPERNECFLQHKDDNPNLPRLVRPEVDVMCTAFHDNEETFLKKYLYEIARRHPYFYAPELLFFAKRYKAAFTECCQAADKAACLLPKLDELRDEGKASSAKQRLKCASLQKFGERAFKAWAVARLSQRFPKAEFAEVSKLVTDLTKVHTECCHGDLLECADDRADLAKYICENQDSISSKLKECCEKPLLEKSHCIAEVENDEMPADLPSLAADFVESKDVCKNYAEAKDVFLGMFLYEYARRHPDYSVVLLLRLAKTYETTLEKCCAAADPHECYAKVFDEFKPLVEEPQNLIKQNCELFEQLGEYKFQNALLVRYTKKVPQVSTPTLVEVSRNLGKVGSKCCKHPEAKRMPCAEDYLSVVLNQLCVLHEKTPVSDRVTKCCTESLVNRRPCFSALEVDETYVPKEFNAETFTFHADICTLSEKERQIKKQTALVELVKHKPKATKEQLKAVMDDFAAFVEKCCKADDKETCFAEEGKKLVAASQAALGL

A549 [9] = test: Effect on viability of human A549 lung carcinoma cells at 20 uM after 48h by MTS assay in presence of 10% fetal bovine serum; assay type: functional, cell-based
Method in brief: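 A549 seeded in DMEM with 5% FBS the day before. Medium removed and UV-C applied (start 32 mJ/cm², halved each step), then compound added in DMEM with 10% FBS. Viability by MTS at 48 h post-exposure, expressed as percent of untreated samples.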

Bcl-2-like protein 2 = target: T2, Bcl-2-like protein 2 (Homo sapiens, UniProt Q92843); test: Binding affinity to Bclw
T2 sequence (Q92843 whole entry): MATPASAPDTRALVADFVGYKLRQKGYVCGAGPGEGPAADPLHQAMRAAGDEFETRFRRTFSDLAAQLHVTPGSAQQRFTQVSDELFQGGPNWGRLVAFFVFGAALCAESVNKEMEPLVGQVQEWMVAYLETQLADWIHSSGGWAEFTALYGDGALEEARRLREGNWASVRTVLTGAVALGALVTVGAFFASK

Bcl-2-like protein 1 [10] = target: T1, Bcl-2-like protein 1; test: Inhibitory activity against Bcl-XL in presence of HSA3 from 1% human serum
Target sequence in this assay (Q07817 whole entry, looked up): as the sequence (Q07817 whole entry) above

Bcl-2-like protein 1 [11] = target: T1, Bcl-2-like protein 1; details: 10 uM
Target sequence in this assay (Q07817 whole entry): as above

Bcl-2-like protein 1 [12] = target: T1, Bcl-2-like protein 1; test: Inhibitory activity against Bcl-XL in presence of HSA from 1% human serum
Method in brief: (§1)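 Competitive fluorescence polarization assay: serial compound dilutions compete with 30 nM f-Bad peptide (FITC-labelled) for binding to 60 nM Bcl-XL. Human serum (1%) or individual serum proteins are added to the assay buffer. Protein levels: HSA 0.42 mg/mL, HSA-III 0.146 mg/mL, α1-acid glycoprotein 0.0095 mg/mL. IC50 is calculated from duplicate values per determination.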
Target sequence in this assay (Q07817 whole entry): as above

Bcl-2-like protein 1 [13] = target: T1, Bcl-2-like protein 1; test: Inhibitory activity against Bcl-XL in presence of alpha-1 acid glycoprotein from 1% human serum; method in brief: as §1
Bcl-2-like protein 1 [14] = target: T1, Bcl-2-like protein 1; test: Inhibitory activity against Bcl-XL in presence of 1% human serum; method in brief: as §1

Structure (SMILES) | Ki (Bcl-2-like protein 1 [1]) | Ki (Bcl-2-like protein 1 [2]) | Ki [3] | EC50 (Bcl-2-like protein 1 [5]) | other results
COc1cc(CCCN(C)C)ccc1-c1ccc(C(=O)NS(=O)(=O)c2ccc(NCCSc3ccccc3)c([N+](=O)[O-])c2)cc1 | 106 nM | 730 nM | 1230 nM | – | Ki (Bcl-2-like protein 1 [4]): 5660 nM
CC(C)(C)OC(=O)N1CCN(c2ccc(C(=O)NS(=O)(=O)c3ccc(NCCSc4ccccc4)c([N+](=O)[O-])c3)cc2)CC1 | 396 nM | 3350 nM | 2880 nM | – | –
COc1cc(CC(=O)N(C)C)ccc1-c1ccc(C(=O)NS(=O)(=O)c2ccc(NCCSc3ccccc3)c([N+](=O)[O-])c2)cc1 | 251 nM | > 10000 nM | > 10000 nM | – | –
COc1cc(CCCN2CCOCC2)ccc1-c1ccc(C(=O)NS(=O)(=O)c2ccc(N[C@H](CCCCN)CSc3ccccc3)c([N+](=O)[O-])c2)cc1 | 0.8 nM | 29.6 nM | 70 nM | 9000 nM | –
CC1(C)CCN(c2ccc(C(=O)NS(=O)(=O)c3ccc(N[C@H](CCCCN)CSc4ccccc4)c([N+](=O)[O-])c3)cc2)CC1 | 1 nM | 256 nM | 231 nM | 20800 nM | –
COc1cc(CCC(=O)N2CCOCC2)ccc1-c1ccc(C(=O)NS(=O)(=O)c2ccc(NCCSc3ccccc3)c([N+](=O)[O-])c2)cc1 | 57.9 nM | 790 nM | 366 nM | – | –
CN(C)CCCC[C@H](CSc1ccccc1)Nc1ccc(S(=O)(=O)NC(=O)c2ccc(N3CCC(C)(C)CC3)cc2)cc1[N+](=O)[O-] | 1.2 nM | 174 nM | 73 nM | 3890 nM | –
CC1(C)CCN(c2ccc(C(=O)NS(=O)(=O)c3ccc(N[C@@H](CCN4CCOCC4)CSc4ccccc4)c([N+](=O)[O-])c3)cc2)CC1 | 75 nM | 6050 nM | 732 nM | 9310 nM | –
CN(C)C(=O)N1CCN(c2ccc(C(=O)NS(=O)(=O)c3ccc(NCCSc4ccccc4)c([N+](=O)[O-])c3)cc2)CC1 | 294 nM | 869 nM | 3540 nM | – | –
CN(C)CC[C@H](CSc1ccccc1)Nc1ccc(S(=O)(=O)NC(=O)c2ccc(N3CCC(C)(C)CC3)cc2)cc1[N+](=O)[O-] | 0.8 nM | 360 nM | 67 nM | 5100 nM | Activity (A549 [6]): 75%; Activity (A549 [7]): Active; Kd [8]: > 10000 nM; Kd (Albumin): 13600 nM; Activity (A549 [9]): Active; Kd (Bcl-2-like protein 2): 459 nM
COc1cc(CCCN2CCOCC2)ccc1-c1ccc(C(=O)NS(=O)(=O)c2ccc(N[C@H](CCCN(C)C)CSc3ccccc3)c([N+](=O)[O-])c2)cc1 | 0.9 nM | 71 nM | 317 nM | 8600 nM | –
CC1(C)CCN(c2ccc(C(=O)NS(=O)(=O)c3ccc(N[C@H](CCN4CCOCC4)CSc4ccccc4)c([N+](=O)[O-])c3)cc2)CC1 | 1.1 nM | > 10000 nM | 55 nM | 7000 nM | –
O=C(NS(=O)(=O)c1ccc(NCCSc2ccccc2)c([N+](=O)[O-])c1)c1ccc(N2CCOCC2)cc1 | 1080 nM | > 10000 nM | > 10000 nM | – | –
COc1cc(CCCN2CCOCC2)ccc1-c1ccc(C(=O)NS(=O)(=O)c2ccc(N[C@H](CCN3CCOCC3)CSc3ccccc3)c([N+](=O)[O-])c2)cc1 | < 0.5 nM | > 10000 nM | 165 nM | 2110 nM | –
O=C(NS(=O)(=O)c1ccc(NCCSc2ccccc2)c([N+](=O)[O-])c1)c1ccc(-c2ccc(F)cc2)cc1 | 36 nM | 2500 nM | 433 nM | – | IC50 (Bcl-2-like protein 1 [10]): 6300 nM; inhibition (Bcl-2-like protein 1 [11]): 1%; IC50 (Bcl-2-like protein 1 [12]): > 10000 nM; IC50 (Bcl-2-like protein 1 [13]): 122 nM; IC50 (Bcl-2-like protein 1 [14]): > 10000 nM
